Blank lines part the entries; values can stand above or below the compound they belong to.
Tests used:
Type in all cases: ADME, organism-based, Macaca mulatta
[1] = Drug level in normal rhesus monkey parietal cortex assessed as standard uptake value at 81.2 MBq, iv after 3.5 mins by microPET; details: in vivo
[2] = Drug level in normal rhesus monkey parietal cortex assessed as standard uptake value at 81.2 MBq, iv after 22.5 mins by microPET; details: in vivo, 0.375 h
[3] = Drug level in normal rhesus monkey thalamus assessed as standard uptake value at 81.2 MBq, iv after 4.5 mins by microPET; details: in vivo, 0.075 h
[4] = Drug level in normal rhesus monkey thalamus assessed as standard uptake value at 81.2 MBq, iv after 8 mins by microPET; details: in vivo
[5] = Drug level in normal rhesus monkey thalamus assessed as standard uptake value at 81.2 MBq, iv after 17.5 mins by microPET; details: in vivo
[6] = Drug level in normal rhesus monkey cerebellum assessed as standard uptake value at 81.2 MBq, iv after 4.5 mins by microPET; details: in vivo, 0.075 h
Procedure, shortened: (§1)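 One normal rhesus monkey, each tracer given iv via the vena saphena (81.2, 96.3 or 109.4 MBq), with 1 day between tracer injections. Dynamic brain μPET over 180 min used frames of 5 × 60 s, 5 × 120 s, 9 × 300 s and 12 × 600 s. Images were reconstructed by filtered back projection with a RAMP filter. Regional time-activity curves were expressed as SUV.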

[7] = Drug level in normal rhesus monkey pons assessed as standard uptake value at 96.3 MBq, iv after 27.5 mins by microPET; details: in vivo
[8] = Drug level in normal rhesus monkey thalamus assessed as standard uptake value at 96.3 MBq, iv after 10 mins by microPET; details: in vivo
[9] = Drug level in normal rhesus monkey thalamus assessed as standard uptake value at 96.3 MBq, iv after 14 mins by microPET; details: in vivo
[10] = Drug level in normal rhesus monkey thalamus assessed as standard uptake value at 96.3 MBq, iv after 75 mins by microPET; details: in vivo, 1.25 h
[11] = Drug level in normal rhesus monkey pons assessed as standard uptake value at 96.3 MBq, iv after 4.5 mins by microPET; details: in vivo, 0.075 h
[12] = Drug level in normal rhesus monkey cerebellum assessed as standard uptake value at 96.3 MBq, iv after 1.5 mins by microPET; details: in vivo, 0.025 h; procedure, shortened: as §1
[13] = Drug level in normal rhesus monkey cerebellum assessed as standard uptake value at 96.3 MBq, iv after 4.5 mins by microPET; details: in vivo, 0.075 h; procedure, shortened: as §1
[14] = Drug level in normal rhesus monkey pons assessed as standard uptake value at 96.3 MBq, iv after 10 mins by microPET; details: in vivo
[15] = Drug level in normal rhesus monkey pons assessed as standard uptake value at 96.3 MBq, iv after 155 mins by microPET; details: in vivo
[16] = Drug level in normal rhesus monkey parietal cortex assessed as standard uptake value at 96.3 MBq, iv after 22.5 mins by microPET; details: in vivo, 0.375 h
[17] = Drug level in normal rhesus monkey frontal cortex assessed as standard uptake value at 96.3 MBq, iv after 8 mins by microPET; details: in vivo
[18] = Drug level in normal rhesus monkey white matter assessed as standard uptake value at 96.3 MBq, iv after 22.5 mins by microPET; details: in vivo, 0.375 h
[19] = Drug level in normal rhesus monkey thalamus assessed as standard uptake value at 109.4 MBq, iv after 123 mins by microPET; details: in vivo, 2.05 h
[20] = Drug level in normal rhesus monkey pons assessed as standard uptake value at 109.4 MBq, iv after 0.375 mins by microPET; details: in vivo, 22 s
[21] = Drug level in normal rhesus monkey pons assessed as standard uptake value at 109.4 MBq, iv after 27.5 mins by microPET; details: in vivo
[22] = Drug level in normal rhesus monkey pons assessed as standard uptake value at 109.4 MBq, iv after 32.5 mins by microPET; details: in vivo
[23] = Drug level in normal rhesus monkey frontal cortex assessed as standard uptake value at 109.4 MBq, iv after 4.5 mins by microPET; details: in vivo, 0.075 h; procedure, shortened: as §1
[24] = Drug level in normal rhesus monkey thalamus assessed as standard uptake value at 109.4 MBq, iv after 69 mins by microPET; details: in vivo, 1.15 h
[25] = Drug level in normal rhesus monkey thalamus assessed as standard uptake value at 109.4 MBq, iv after 87 mins by microPET; details: in vivo, 1.45 h
[26] = Drug level in normal rhesus monkey parietal cortex assessed as standard uptake value at 109.4 MBq, iv after 63 mins by microPET; details: in vivo, 1.05 h
[27] = Drug level in normal rhesus monkey parietal cortex assessed as standard uptake value at 109.4 MBq, iv after 117 mins by microPET; details: in vivo, 1.95 h
[28] = Drug level in normal rhesus monkey cerebellum assessed as standard uptake value at 152.9 MBq, iv after 57.5 mins by microPET; details: in vivo
Procedure, shortened: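 One normal rhesus monkey received each tracer via the vena saphena, with 1 day between injections. Dynamic μPET ran 180 min for 18F tracers (5×60 s, 5×120 s, 9×300 s, 12×600 s) and 90 min for the 11C tracer (5×60 s, 5×120 s, 9×300 s, 3×600 s). Filtered back-projection reconstruction (RAMP filter) was used. Time-activity curves were drawn to give regional SUV.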

[29] = Drug level in normal rhesus monkey cerebellum assessed as standard uptake value at 152.9 MBq, iv after 85 mins by microPET; details: in vivo
Procedure, shortened: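 One normal rhesus monkey, tracer given iv via the vena saphena (152.9 MBq), with at least 1 day between tracer injections. Dynamic brain μPET over 90 min used frames of 5 × 60 s, 5 × 120 s, 9 × 300 s and 3 × 600 s. Images were reconstructed by filtered back projection with a RAMP filter. Regional time-activity curves were expressed as SUV.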

[30] = Drug level in normal rhesus monkey white matter assessed as standard uptake value at 152.9 MBq, iv after 2.5 mins by microPET; details: in vivo
[31] = Drug level in normal rhesus monkey white matter assessed as standard uptake value at 152.9 MBq, iv after 4.5 mins by microPET; details: in vivo, 0.075 h
[32] = Drug level in normal rhesus monkey white matter assessed as standard uptake value at 152.9 MBq, iv after 27.5 mins by microPET; details: in vivo
[33] = Drug level in normal rhesus monkey thalamus assessed as standard uptake value at 152.9 MBq, iv after 2.5 mins by microPET; details: in vivo
[34] = Drug level in normal rhesus monkey pons assessed as standard uptake value at 152.9 MBq, iv after 12 mins by microPET; details: in vivo, 0.2 h
[35] = Drug level in normal rhesus monkey parietal cortex assessed as standard uptake value at 152.9 MBq, iv after 0.5 mins by microPET; details: in vivo
[36] = Drug level in normal rhesus monkey parietal cortex assessed as standard uptake value at 152.9 MBq, iv after 32.5 mins by microPET; details: in vivo
[37] = Drug level in normal rhesus monkey parietal cortex assessed as standard uptake value at 152.9 MBq, iv after 47.5 mins by microPET; details: in vivo

SUV [1]: 4.897 | SUV [2]: 4.538 | SUV [3]: 4.054 | SUV [4]: 4.734 | SUV [5]: 5.379 | SUV [6]: 2.964
SMILES: CNc1ccc2nc(-c3ccc([18F])cc3)sc2c1

SUV [7]: 1.61 | SUV [8]: 2.12 | SUV [9]: 2.33 | SUV [10]: 2.19 | SUV [11]: 1.28 | SUV [12]: 1.17 | SUV [13]: 1.63 | SUV [14]: 1.57 | SUV [15]: 1.87 | SUV [16]: 2.09 | SUV [17]: 1.98 | SUV [18]: 1.3
SMILES: CN(C)c1ccc2nc(-c3ccc([18F])cc3)sc2c1

SUV [19]: 4.63 | SUV [20]: 0.4 | SUV [21]: 4.78 | SUV [22]: 4.74 | SUV [23]: 5.43 | SUV [24]: 5.32 | SUV [25]: 4.98 | SUV [26]: 4.18 | SUV [27]: 3.51
SMILES: Nc1ccc2nc(-c3ccc([18F])cc3)sc2c1

SUV [28]: 0.764 | SUV [29]: 0.685 | SUV [30]: 0.752 | SUV [31]: 1.334 | SUV [32]: 1.209 | SUV [33]: 1.195 | SUV [34]: 2.117 | SUV [35]: 0.039 | SUV [36]: 1.081 | SUV [37]: 0.862
SMILES: [11CH3]Nc1ccc(-c2nc3ccc(O)cc3s2)cc1 [PITTSBURGH COMPOUND B]

— ChEMBL document CHEMBL1154674, “Synthesis and evaluation of three 18F-labeled aminophenylbenzothiazoles as amyloid imaging agents” (J Med Chem, 2009)
